Measurements taken from ChEMBL document CHEMBL1128731, “Furanfurin and thiophenfurin: two novel tiazofurin analogues. Synthesis, structure, antitumor activity, and interactions with inosine monophosphate dehydrogenase” (J Med Chem, 1995).

Legend:
[1] = tested on: K562; assay: Compound was tested for its effect on AMP ribonucleotide levels of K562 cell at 50 uM concentration; format: functional, Homo sapiens
Method in brief: (§1)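 K562 cells (1×10^7) were treated with saline or agent for 2 h at 37 °C, harvested by centrifugation and washed with cold saline. They were extracted with cold 10% trichloroacetic acid, neutralized with 0.5 M tri-n-octylamine in freon, and analyzed by HPLC. Levels are in nmol/g and expressed as % of saline control. Significance was set at p < 0.05.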

[2] = tested on: K562; assay: Compound was tested for its effect on UTP ribonucleotide levels of K562 cell at 100 uM concentration; format: functional, Homo sapiens; method in brief: as §1
[3] = tested on: HL-60; assay: Inhibitory concentration against HL-60 human promyelocytic leukemia; format: functional, cell-based
Method in brief: (§2)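 Cells in log phase plated with a range of drug concentrations (B16 5×10^3 cells/well; P388, L1210, LLC 10^4 cells/well; HL-60, K562, LoVo 2.5×10^5 cells/well). Growth read by modified MTT after 72 h drug contact at 37 °C. IC50 taken as the concentration reducing optical absorption by 50%, from Chou regression analysis. Maximum concentration tested 200 μM.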

[4] = tested on: LoVo; assay: Inhibitory concentration against LoVo human colon adenocarcinoma cell lines; format: functional, cell-based; method in brief: as §2
[5] = tested on: K562; assay: Compound was tested for its effect on CTP ribonucleotide levels of K562 cell at 50 uM concentration; format: functional, Homo sapiens; method in brief: as §1
[6] = organism: Homo sapiens; assay: (§3) Inhibitory concentration range against human bone marrow; format: functional, organism-based
Method in brief: (§4)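 Antiproliferative assay scoring [125I]-5-iodo-2'-deoxyuridine incorporation into DNA after 72 h drug–cell contact. Run on normal human bone marrow from five donors and in three assays on HL-60. Ratio is antilog(mean log IC50 or IC90) on bone marrow over the same on HL-60. Range limits are antilog(mean log IC50 ± 2SD).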

[7] = tested on: K562; assay: Compound was tested for its effect on ATP ribonucleotide levels of K562 cell at 100 uM concentration; format: functional, Homo sapiens; method in brief: as §1
[8] = tested on: Mus musculus; assay: Compound was tested for ratio of survival time of treated to control mice x100 at 400 mg/kg dose; format: functional
Method in brief: (§5)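 Female BD2F1 mice (8 weeks old, 20–22 g), eight per group, injected ip with 10^5 L1210 leukemia cells on day 0. Starting 24 h later, drug dissolved in 0.9% NaCl given ip once daily for 9 consecutive days. % T/C = survival time of treated/control mice × 100. Body weight change tracked from start to end of treatment.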

[9] = tested on: K562; assay: Formation of NAD analogue by compound at 100 uM concentration against human myelogenous leukemia K562; format: functional
Method in brief: (§6)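 K562 cells (1×10^7/10 mL) were labeled with 185 nM [2,8-3H]adenosine for 1 h at 37 °C, then given saline or analogue for 2 h. Cells were pelleted, washed with PBS and extracted in cold 10% trichloroacetic acid. Extracts were neutralized with 0.5 M tri-n-octylamine in freon and run on SAX HPLC with ammonium phosphate buffer. Results are pmol NAD analogue per 10^9 cells.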

[10] = tested on: K562; assay: Compound was tested for its effect on ADP ribonucleotide levels of K562 cell at 50 uM concentration; format: functional, Homo sapiens; method in brief: as §1
[11] = tested on: K562; assay: Compound was tested for its effect on CDP ribonucleotide levels of K562 cell at 50 uM concentration; format: functional, Homo sapiens; method in brief: as §1
[12] = tested on: K562; assay: Compound was tested for its effect on UMP ribonucleotide levels of K562 cell at 100 uM concentration; format: functional, Homo sapiens; method in brief: as §1
[13] = tested on: HL-60; assay: (§7) Inhibitory concentration range against human HL-60 cell line; format: functional, cell-based; method in brief: as §4
[14] = tested on: K562; assay: Compound was tested for its effect on CDP ribonucleotide levels of K562 cell at 100 uM concentration; format: functional, Homo sapiens; method in brief: as §1
[15] = tested on: Mus musculus; assay: Compound was tested for ratio of survival time of treated to control mice x100 at 25 mg/kg dose; format: functional; method in brief: as §5
[16] = tested on: K562; assay: Compound was tested for its effect on GDP ribonucleotide levels of K562 cell at 100 uM concentration; format: functional, Homo sapiens; method in brief: as §1
[17] = IC90 ratio against bone marrow samples to HL-60; format: functional; method in brief: as §4
[18] = tested on: HL-60; assay: as §7; format: functional; method in brief: as §4
[19] = tested on: K562; assay: Compound was tested for its effect on GTP ribonucleotide levels of K562 cell at 50 uM concentration; format: functional, Homo sapiens; method in brief: as §1
[20] = tested on: K562; assay: Compound was tested for its effect on ATP ribonucleotide levels of K562 cell at 50 uM concentration; format: functional, Homo sapiens; method in brief: as §1
[21] = tested on: K562; assay: Compound was tested for its effect on IMP ribonucleotide levels of K562 cell at 100 uM concentration; format: functional, Homo sapiens; method in brief: as §1
[22] = tested on: L1210; assay: Inhibitory concentration against L1210 murine lymphocytic leukemia; format: functional, cell-based; conditions: Mus musculus; method in brief: as §2
[23] = tested on: K562; assay: Compound was tested for its effect on UMP ribonucleotide levels of K562 cell at 50 uM concentration; format: functional, Homo sapiens; method in brief: as §1
[24] = tested on: K562; assay: Compound was tested for its effect on GDP ribonucleotide levels of K562 cell at 50u; format: functional, Homo sapiens; method in brief: as §1
[25] = tested on: K562; assay: Inhibitory concentration against K562 human myelogenous leukemia cell line; format: functional, cell-based; method in brief: as §2
[26] = tested on: Mus musculus; assay: Average weight change of mice from onset to termination of drug treatment at 25 mg/kg dose; format: functional
Method in brief: (§8)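 Female BD2F1 mice (8 weeks, 20–22 g), eight per group, injected ip with 10^5 L1210 cells on day 0. From 24 h later, drug in 0.9% NaCl was given ip once daily for 9 days. Body weight change was averaged from onset to termination of treatment. Early deaths from toxicity were recorded.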

[27] = Ratio of IC50 against HL-60; format: functional; method in brief: as §4
[28] = tested on: K562; assay: Compound was tested for its effect on IMP ribonucleotide levels of K562 cell at 50 uM concentration; format: functional, Homo sapiens; method in brief: as §1
[29] = tested on: K562; assay: Compound was tested for its effect on GMP ribonucleotide levels of K562 cell at 50 uM concentration; format: functional, Homo sapiens; method in brief: as §1
[30] = tested on: K562; assay: Compound was tested for its effect on UDP ribonucleotide levels of K562 cell at 50 uM concentration; format: functional, Homo sapiens; method in brief: as §1
[31] = tested on: K562; assay: Compound was tested for its effect on NAD ribonucleotide levels of K562 cell at 50 uM concentration; format: functional, Homo sapiens; method in brief: as §1
[32] = tested on: P388; assay: Inhibitory concentration against P388 murine lymphocytic leukemia cell lines; format: functional, cell-based; conditions: Mus musculus; method in brief: as §2
[33] = tested on: Mus musculus; assay: Average weight change of mice from onset to termination of drug treatment at 400 mg/kg dose; format: functional; method in brief: as §8
[34] = tested on: K562; assay: Compound was tested for its effect on CTP ribonucleotide levels of K562 cell at 100 uM concentration; format: functional, Homo sapiens; method in brief: as §1
[35] = organism: Homo sapiens; assay: as §3; format: functional; method in brief: as §4
[36] = tested on: K562; assay: Formation of NAD analogue by compound at 50 uM concentration against human myelogenous leukemia K562; format: functional; method in brief: as §6
[37] = IC50 ratio against bone marrow samples to HL-60; format: functional; method in brief: as §4
[38] = tested on: K562; assay: Compound was tested for its effect on GMP ribonucleotide levels of K562 cell at 100 uM concentration; format: functional, Homo sapiens; method in brief: as §1
[39] = tested on: Lewis lung carcinoma cell line; assay: Inhibitory concentration against LLC Lewis lung carcinoma; format: functional, cell-based; conditions: Mus musculus; method in brief: as §2
[40] = tested on: K562; assay: Compound was tested for its effect on IMPDH activity against K562 cells at 50 uM concentration; format: functional, Homo sapiens
Method in brief: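 Log-phase K562 cells (1×10^6/mL) were exposed to saline or agent for 2 h at 37 °C, washed and lysed (Tris-HCl pH 7.4, NaCl, MgCl2, 0.5% NP-40, aprotinin). The cleared supernatant was incubated 30 min at 37 °C with 286 μM [2,8-3H]IMP and 1 mM NAD. Tritium release was counted by scintillation. Activity is nmol XMP/h/mg protein, also given as % of control.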

[41] = tested on: K562; assay: Compound was tested for its effect on NAD ribonucleotide levels of K562 cell at 100 uM concentration; format: functional, Homo sapiens; method in brief: as §1
[42] = tested on: K562; assay: Compound was tested for its effect on UDP ribonucleotide levels of K562 cell at 100 uM concentration; format: functional, Homo sapiens; method in brief: as §1
[43] = tested on: K562; assay: Compound was tested for its effect on GTP ribonucleotide levels of K562 cell at 100 uM concentration; format: functional, Homo sapiens; method in brief: as §1
[44] = tested on: K562; assay: Compound was tested for its effect on AMP ribonucleotide levels of K562 cell at 100 uM concentration; format: functional, Homo sapiens; method in brief: as §1
[45] = tested on: K562; assay: Compound was tested for its effect on ADP ribonucleotide levels of K562 cell at 100 uM concentration; format: functional, Homo sapiens; method in brief: as §1
[46] = tested on: K562; assay: Compound was tested for its effect on UTP ribonucleotide levels of K562 cell at 50 uM concentration; format: functional, Homo sapiens; method in brief: as §1
[47] = tested on: K562; assay: compound was tested for its effect on IMPDH activity against K562 cells at 50 uM concentration; format: functional, Homo sapiens
Method in brief: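 K562 cells (1×10^6/mL, log phase) exposed 2 h at 37 °C to 10, 50 or 100 μM drug, or to saline. Cells washed and lysed in Tris-HCl pH 7.4/NaCl/MgCl2/NP-40/aprotinin, and the 13000g supernatant used as enzyme. Enzyme incubated 30 min at 37 °C with 286 μM [2,8-3H]IMP and 1 mM NAD. Tritium release counted; activity in nmol XMP/h/mg protein, as % of saline control.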

With `NC(=O)c1csc([C@@H]2O[C@H](CO)[C@@H](O)[C@H]2O)n1` [TIAZOFURIN] the Control [1] was 100%, the Control [2] was 90% and the IC50 [3] was 8.7 µM. It also gave an IC50 [4] of over 128 µM, a Control [5] of 92% and an IC50 [6] of 10.4 µM. For the same molecule, the Control [7] was 91%, the T/C [8] was 260% and the Formation [9] was 310 pmol/10^9 cells. The Control [10] was 103%, the Control [11] was 104% and the Control [12] was 96%. It also gave an IC50 [13] of 2.5 µM, a Control [14] of 85% and a T/C [15] of 177%. It also gave a Control [16] of 63%, a Ratio [17] of over 6 and an IC90 [18] of 7.6 µM. For the same molecule, the Control [19] was 64%, the Control [20] was 101% and the Control [21] was 578%. For the same molecule, the IC50 [22] was 7.4 µM, the Control [23] was 113% and the Control [24] was 82%. The IC50 [25] was 4.5 µM, the Change [26] was -4.3% and the Ratio [27] was 1.9. For the same molecule, the Control [28] was 544%, the Control [29] was 62% and the Control [30] was 120%. It also gave a Control [31] of 98%, an IC50 [32] of 2.2 µM and a Change [33] of -13.1%. It also gave a Control [34] of 32%, an IC90 [35] of over 128 µM and a Formation [36] of 186 pmol/10^9 cells. It also gave a Ratio [37] of 7.3, a Control [38] of 55% and an IC50 [39] of 1.5 µM. For the same molecule, the Activity [40] was 1.82, the Control [41] was 84% and the Control [42] was 116%. For the same molecule, the Control [43] was 54%, the Control [44] was 103% and the Control [45] was 99%. It also gave a Control [46] of 115% and a Control [47] of 37%.
